Source: ChEMBL document CHEMBL1765042, “Utilization of nitrophenylphosphates and oxime-based ligation for the development of nanomolar affinity inhibitors of the Yersinia pestis outer protein H (YopH) phosphatase” (J Med Chem, 2011)
The source made the active and inactive calls. The rule behind the calls is not given here.

Tests used:
Yersinia pestis = test: Antimicrobial activity against pgm, pla deficient Yersinia pestis CO92 infected in human peripheral blood monocytes assessed as inhibition of intracellular bacterial growth at 10 uM after 16 hrs; assay type: functional, organism-based
[1] = biological target: Secreted effector protein (Yersinia pestis, UniProt O68720); test: Inhibition of Yersinia pestis outer protein H expressed in Escherichia coli after 15 to 20 mins
Method in brief: (§1)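 YopH PTPase domain (residues 164–468) expressed in E. coli. Buffer: 25 mM HEPES pH 7.0–7.6, 50 mM NaCl, 2.5 mM EDTA, 5 mM DTT plus 1 mM fresh DTT, with BSA, no detergent. Inhibitor DMSO dilutions ran 400 to 0.032 μM. Substrate was pNPP (10 mM stock), incubated 25 °C for 15–20 min. pNPP hydrolysis was measured colorimetrically and IC50 came from a Boltzmann sigmoidal fit.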

[2] = biological target: Receptor-type tyrosine-protein phosphatase F (Homo sapiens, UniProt P10586); test: Inhibition of human leukocyte antigen related phosphatase
Method in brief: (§2)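 Recombinant phosphatases: Variola major VH1, human DUSP-14, and catalytic domains of DUSP-22, PTP1B and LAR. Each was assayed by the same spectrophotometric pNPP hydrolysis method as YopH (HEPES pH 7.0–7.6, NaCl, EDTA, DTT, BSA buffer; 25 °C, 15–20 min). IC50 came from a Boltzmann sigmoidal fit.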

[3] = biological target: Secreted effector protein (Yersinia pestis) (UniProt O68720); test: Inhibition of Yersinia pestis outer protein H expressed in Escherichia coli after 15 to 20 mins in presence of 0.01% TX-100
Method in brief: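 YopH PTPase domain (residues 164–468, E. coli-expressed) run in a parallel independent pNPP hydrolysis assay with 0.01% Triton X-100 added. Buffer: 25 mM HEPES pH 7.0–7.6, 50 mM NaCl, 2.5 mM EDTA, DTT, BSA. Inhibitor DMSO dilutions ran 400 to 0.032 μM, incubated 25 °C for 15–20 min. IC50 came from a Boltzmann sigmoidal fit.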

[4] = biological target: Tyrosine-protein phosphatase non-receptor type 1 (Homo sapiens, UniProt P18031); test: Inhibition of human PTP1B; method in brief: as §2
[5] = biological target: Dual specificity protein phosphatase 22 (Homo sapiens, UniProt Q9NRW4); test: Inhibition of human DUSP22; method in brief: as §2
[6] = biological target: Secreted effector protein (Yersinia pestis) (UniProt O68720); test: Inhibition of Yersinia pestis outer protein H expressed in Escherichia coli after 15 to 20 mins in absence of 0.01% TX-100; method in brief: as §1
[7] = biological target: Dual specificity protein phosphatase 14 (Homo sapiens, UniProt O95147); test: Inhibition of human DUSP14; method in brief: as §2
J774 = test: Cytotoxicity against mouse J774 cells assessed as cell viability by measuring ATP level at < 100 uM after 40 hrs; assay type: cell-based; conditions: j774, 40 h
Method in brief: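 J774 mouse macrophages, 5 × 10^5 cells/well, in Eagle's MEM with 4 mM L-glutamine, 4500 mg/L glucose and 7.5% FBS, at 37 °C, 5% CO2. Compound was diluted from a 10 mM DMSO stock to final 0.1–100 μM (1% DMSO in all wells) and cells were cultured 40 h. Viability was read as cellular ATP content.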

[8] = Inhibition of Variola major virus phosphatase VH1; method in brief: as §2
[9] = substrate: NOCc1ccc(OP(=O)(O)O)c([N+](=O)[O-])c1; conditions: Yersinia pestis
[10] = substrate: C/C=N/OCc1cc(OP(=O)(O)O)ccc1[N+](=O)[O-]; conditions: Yersinia pestis
[11] = substrate: O=[N+]([O-])c1ccc(OP(=O)(O)O)cc1-c1ccccc1; conditions: Yersinia pestis
[12] = substrate: O=[N+]([O-])c1cc(-c2ccccc2)ccc1OP(=O)(O)O; conditions: Yersinia pestis
[13] = substrate: CC(C)(C)c1cc(OP(=O)(O)O)ccc1[N+](=O)[O-]; conditions: Yersinia pestis
[14] = substrate: Cc1cccc([N+](=O)[O-])c1OP(=O)(O)O; conditions: Yersinia pestis
[15] = substrate: O=[N+]([O-])c1ccc(OP(=O)(O)O)c(C2CCCCC2)c1; conditions: Yersinia pestis
[16] = substrate: CC(C)(C)c1ccc(OP(=O)(O)O)c([N+](=O)[O-])c1; conditions: Yersinia pestis
[17] = substrate: O=[N+]([O-])c1cccc(C2CCCCC2)c1OP(=O)(O)O; conditions: Yersinia pestis
[18] = substrate: O=[N+]([O-])c1ccc(OP(=O)(O)O)cc1; conditions: Yersinia pestis
[19] = substrate: NOCc1cc(OP(=O)(O)O)ccc1[N+](=O)[O-]; conditions: Yersinia pestis
[20] = substrate: Cc1cc([N+](=O)[O-])ccc1OP(=O)(O)O; conditions: Yersinia pestis

Chain of Tyrosine-protein phosphatase non-receptor type 1 (P18031 whole entry): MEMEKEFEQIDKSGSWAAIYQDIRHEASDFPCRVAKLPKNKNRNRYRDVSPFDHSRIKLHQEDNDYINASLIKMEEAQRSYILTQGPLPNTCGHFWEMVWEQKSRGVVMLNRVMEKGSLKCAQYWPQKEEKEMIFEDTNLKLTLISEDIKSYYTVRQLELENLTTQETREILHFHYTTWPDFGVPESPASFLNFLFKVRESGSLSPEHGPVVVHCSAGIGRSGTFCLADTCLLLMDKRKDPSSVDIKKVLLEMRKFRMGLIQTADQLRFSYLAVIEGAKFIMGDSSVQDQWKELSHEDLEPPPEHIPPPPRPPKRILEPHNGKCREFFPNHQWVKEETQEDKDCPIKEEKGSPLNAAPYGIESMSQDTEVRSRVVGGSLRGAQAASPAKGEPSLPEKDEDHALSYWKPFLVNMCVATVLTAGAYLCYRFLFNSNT
Chain of Dual specificity protein phosphatase 22 (Q9NRW4 whole entry): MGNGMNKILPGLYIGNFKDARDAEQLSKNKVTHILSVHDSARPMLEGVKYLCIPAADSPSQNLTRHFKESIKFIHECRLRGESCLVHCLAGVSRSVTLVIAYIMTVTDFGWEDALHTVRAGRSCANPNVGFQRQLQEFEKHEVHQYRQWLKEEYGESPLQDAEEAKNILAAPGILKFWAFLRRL
Chain of Dual specificity protein phosphatase 14 (O95147 whole entry): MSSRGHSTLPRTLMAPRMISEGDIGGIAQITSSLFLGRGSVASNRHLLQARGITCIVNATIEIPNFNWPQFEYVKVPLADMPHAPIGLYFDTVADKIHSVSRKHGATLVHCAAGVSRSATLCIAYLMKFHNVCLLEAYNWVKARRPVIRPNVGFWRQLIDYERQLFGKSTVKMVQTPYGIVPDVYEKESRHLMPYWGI
Chain of Receptor-type tyrosine-protein phosphatase F (P10586 whole entry, the tested form may be a part): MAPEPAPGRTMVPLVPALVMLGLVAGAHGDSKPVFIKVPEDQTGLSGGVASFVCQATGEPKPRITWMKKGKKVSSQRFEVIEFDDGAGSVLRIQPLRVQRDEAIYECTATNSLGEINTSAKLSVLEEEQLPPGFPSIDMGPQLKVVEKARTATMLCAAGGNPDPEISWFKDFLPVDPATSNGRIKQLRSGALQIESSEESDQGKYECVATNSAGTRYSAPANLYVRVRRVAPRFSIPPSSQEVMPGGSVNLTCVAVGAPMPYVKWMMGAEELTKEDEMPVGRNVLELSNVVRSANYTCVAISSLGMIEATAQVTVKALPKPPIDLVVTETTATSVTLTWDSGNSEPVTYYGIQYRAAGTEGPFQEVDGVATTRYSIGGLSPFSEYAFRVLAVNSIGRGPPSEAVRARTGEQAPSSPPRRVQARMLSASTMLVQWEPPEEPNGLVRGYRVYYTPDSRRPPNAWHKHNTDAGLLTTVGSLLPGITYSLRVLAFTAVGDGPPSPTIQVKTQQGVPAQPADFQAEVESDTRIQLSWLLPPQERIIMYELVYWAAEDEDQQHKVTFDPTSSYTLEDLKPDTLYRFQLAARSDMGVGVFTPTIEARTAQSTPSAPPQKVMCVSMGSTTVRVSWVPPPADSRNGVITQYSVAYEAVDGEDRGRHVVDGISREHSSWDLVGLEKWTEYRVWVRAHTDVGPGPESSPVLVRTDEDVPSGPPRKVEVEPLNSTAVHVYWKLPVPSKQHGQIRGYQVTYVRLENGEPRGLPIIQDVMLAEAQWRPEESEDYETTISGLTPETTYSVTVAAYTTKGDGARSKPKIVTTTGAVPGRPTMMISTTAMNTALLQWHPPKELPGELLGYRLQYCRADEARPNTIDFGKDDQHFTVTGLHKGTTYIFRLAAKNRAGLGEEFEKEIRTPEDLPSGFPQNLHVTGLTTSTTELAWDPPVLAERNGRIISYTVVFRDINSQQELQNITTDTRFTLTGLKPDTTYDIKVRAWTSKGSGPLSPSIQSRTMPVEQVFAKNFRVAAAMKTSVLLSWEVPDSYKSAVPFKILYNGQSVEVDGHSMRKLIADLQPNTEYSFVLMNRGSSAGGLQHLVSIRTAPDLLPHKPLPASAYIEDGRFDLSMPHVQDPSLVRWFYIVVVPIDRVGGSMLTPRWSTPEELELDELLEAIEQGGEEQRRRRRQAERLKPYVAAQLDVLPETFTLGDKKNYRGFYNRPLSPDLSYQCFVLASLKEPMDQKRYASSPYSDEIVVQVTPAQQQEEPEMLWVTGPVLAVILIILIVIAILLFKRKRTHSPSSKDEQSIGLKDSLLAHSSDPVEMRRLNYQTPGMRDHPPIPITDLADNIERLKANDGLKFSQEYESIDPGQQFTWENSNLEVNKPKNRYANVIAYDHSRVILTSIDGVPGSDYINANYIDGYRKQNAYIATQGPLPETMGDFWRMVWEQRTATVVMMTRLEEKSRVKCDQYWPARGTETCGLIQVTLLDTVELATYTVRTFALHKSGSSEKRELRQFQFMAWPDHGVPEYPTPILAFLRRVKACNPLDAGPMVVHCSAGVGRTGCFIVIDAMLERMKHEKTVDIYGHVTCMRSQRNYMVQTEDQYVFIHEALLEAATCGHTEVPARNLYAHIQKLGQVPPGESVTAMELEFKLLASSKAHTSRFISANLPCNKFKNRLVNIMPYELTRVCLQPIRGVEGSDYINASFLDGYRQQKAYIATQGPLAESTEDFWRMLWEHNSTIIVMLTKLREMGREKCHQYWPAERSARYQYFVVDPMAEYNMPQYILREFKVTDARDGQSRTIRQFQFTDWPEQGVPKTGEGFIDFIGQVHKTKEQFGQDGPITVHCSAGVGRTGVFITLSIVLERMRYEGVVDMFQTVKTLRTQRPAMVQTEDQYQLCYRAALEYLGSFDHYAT

For `O=C(O)c1ccc(/C=N/OCc2ccc(-c3cccc(C(F)(F)P(=O)(O)O)c3)cc2)o1`, the inhibition (Yersinia pestis) was “Active”, the IC50 [1] was 0.19 µM and the IC50 [2] was over 400 µM. For the same molecule, the inhibition [3] was “Active”, the IC50 [4] was 2.23 µM and the IC50 [5] was over 400 µM. The inhibition [6] was “Active”, the IC50 [7] was over 400 µM and the Activity (J774) was “Non-toxic”. The IC50 [8] was over 400 µM.

Work on `O=P(O)(O)C(F)(F)c1cccc(-c2ccc(CO/N=C/c3ccoc3)cc2)c1` yielded an IC50 [1] of 3.69 µM.

In the case of `O=P(O)(O)C(F)(F)c1cccc(-c2ccc(CO/N=C/c3ccc(CO)o3)cc2)c1`, the IC50 [1] is reported as 0.73 µM.

For GENTAMICIN, the inhibition (Yersinia pestis) was “Active”.

Work on `Cc1ccc(/C=N/OCc2ccc(-c3cccc(C(F)(F)P(=O)(O)O)c3)cc2)o1` yielded an IC50 [1] of 0.91 µM.

With `O=P(O)(O)C(F)(F)c1cccc(-c2ccc(CO/N=C/c3ccco3)cc2)c1` the IC50 [1] was 1.2 µM.

B1: Secreted effector protein (Yersinia pestis), O68720 (protein)
chain: MNLSLSDLHRQVSRLVQQESGDCTGKLRGNVAANKETTFQGLTIASGARESEKVFAQTVLSHVANVVLTQEDTAKLLQSTVKHNLNNYDLRSVGNGNSVLVSLRSDQMTLQDAKVLLEAALRQESGARGHVSSHSHSALHAPGTPVREGLRSHLDPRTPPLPPRERPHTSGHHGAGEARATAPSTVSPYGPEARAELSSRLTTLRNTLAPATNDPRYLQACGGEKLNRFRDIQCCRQTAVRADLNANYIQVGNTRTIACQYPLQSQLESHFRMLAENRTPVLAVLASSSEIANQRFGMPDYFRQSGTYGSITVESKMTQQVGLGDGIMADMYTLTIREAGQKTISVPVVHVGNWPDQTAVSSEVTKALASLVDQTAETKRNMYESKGSSAVGDDSKLRPVIHCRAGVGRTAQLIGAMCMNDSRNSQLSVEDMVSQMRVQRNGIMVQKDEQLDVLIKLAEGQGRPLLNS
For B1, the Km [9] was 1130 µM, the Km [10] was 170 µM and the Km [11] was 80 µM. The Km [12] was 150 µM, the Km [13] was 1140 µM and the Km [14] was “Not Active”. The Km [15] was 260 µM, the Km [16] was 470 µM and the Km [17] was “Not Active”. The Km [18] was 600 µM, the Km [19] was 410 µM and the Km [20] was 650 µM.
